Converted amounts (≈) assume the structure as drawn.
Key:
[1] = system: Histoplasma capsulatum; test: Antifungal activity against Histoplasma capsulatum G217B ATCC 26032 at pH 7 measured over 5 days; assay type: functional, organism-based; details: G217B ATCC 26032, 120 h
Procedure, shortened: (§1)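 Yeasts pre-grown in HMM (37 °C, 5% CO2) to exponential phase, counted by hemacytometer, diluted into RPMI buffered with 25 mM HEPES (pH 7.0) or 25 mM MOPS (pH 5.0) at 5 x 10^5 per well; two-fold dilutions 40 to 0.078 µM, 37 °C, agitated twice daily. A595 read over 5 days, normalized to DMSO controls; 4-day data fitted by 4-parameter regression for IC50; MIC = ≤10% growth.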

[2] = system: Cryptococcus neoformans; test: Antifungal activity against wild type fluconazole-sensitive Cryptococcus neoformans serotype A H99 at pH 7 measured over 4 days; assay type: functional, organism-based; details: var grubii H99 , 96 h
Procedure, shortened: (§2)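 YPD-grown exponential-phase yeasts, hemacytometer-counted, diluted into RPMI buffered to pH 7.0 with 25 mM HEPES (or pH 5.0 with […] for pH comparison) at 2 x 10^3 per well; two-fold series 40 to 0.078 µM, 37 °C, agitated twice daily. A595 followed over 4 days versus DMSO controls; day-3 turbidity fitted by 4-parameter regression for IC50; MIC = growth ≤10% of untreated.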

[3] = Aqueous solubility of the compound at pH 5; assay type: physicochemical; details: aqueous medium
[4] = Aqueous solubility of the compound at pH 7; assay type: physicochemical; details: aqueous medium
[5] = Ratio of aqueous solubility at pH 5 to aqueous solubility at pH 7; assay type: physicochemical; details: buffer
[6] = system: Histoplasma capsulatum; test: Antifungal activity against Histoplasma capsulatum G217B ATCC 26032 at pH 5 measured over 5 days; assay type: functional, organism-based; details: G217B ATCC 26032, 120 h; procedure, shortened: as §1
[7] = system: Cryptococcus neoformans; test: Antifungal activity against wild type fluconazole-sensitive Cryptococcus neoformans serotype A H99 at pH 5 measured over 4 days; assay type: functional, organism-based; details: var grubii H99 , 96 h; procedure, shortened: as §2
[8] = system: P388D1; test: Cytotoxicity against mouse P388D1 cells assessed as reduction in cell viability after 72 hrs by resazurin-based fluorescence assay; details: P388D1, 72 h
Procedure, shortened: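 P388D1 cells in Ham's F-12 + 10% FBS + 2 mM L-glutamine seeded at 5 x 10^3 per well, adhered overnight, exposed to compounds 80 to 0.3 µM for 72 h. Viability read as resorufin fluorescence (530/590 nm) after 0.1 mM resazurin, pre-saturation time points, versus untreated cells; three biological replicates; IC50 by non-linear regression.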

[9] = Therapeutic index, ratio of IC50 for mouse P388D1 cells to IC50 for Histoplasma capsulatum G217B ATCC 26032; assay type: toxicity; details: read-out: Ratio IC50
Procedure, shortened: (§3)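 Ratio of P388D1 IC50 (72 h resazurin viability, 80 to 0.3 µM) to yeast IC50 from RPMI/HEPES pH 7.0 broth dilution with A595 turbidity and 4-parameter regression.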

[10] = Therapeutic index, ratio of IC50 for mouse P388D1 cells to IC50 for wild type Cryptococcus neoformans serotype A H99; assay type: toxicity; details: read-out: Ratio IC50; procedure, shortened: as §3
[11] = system: Cryptococcus neoformans; test: Antifungal activity against wild-type fluconazole-sensitive Cryptococcus neoformans serotype D B3501 measured over 4 days; assay type: functional, organism-based; details: B3501, 96 h; procedure, shortened: as §2
[12] = system: Cryptococcus neoformans; test: Antifungal activity against fluconazole-resistant Cryptococcus neoformans serotype A TES9 harboring erg11 mutant measured over 4 days; assay type: functional, organism-based; details: TES9, 96 h; procedure, shortened: as §2
[13] = system: Cryptococcus neoformans; test: Antifungal activity against fluconazole-resistant Cryptococcus neoformans serotype A MRL862 harboring erg11 mutant measured over 4 days; assay type: functional, organism-based; details: MRL862, 96 h; procedure, shortened: as §2
[14] = system: Histoplasma capsulatum; test: Antifungal activity against RFP expressing Histoplasma capsulatum infected in LacZ-expressing mouse P388D1 cells incubated for 6 days measured daily by fluorescence assay; assay type: functional, organism-based; details: for MIC: 144 h; for IC50: P388D1, 144 h
Procedure, shortened: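 LacZ-expressing P388D1 macrophages (3x10^4 per well, adhered 3 h) infected with RFP Histoplasma yeasts at MOI 1:2 for 3 h, medium replaced with F-12 + 10% serum, overnight at 37 °C, then compound gradient added for 6 days. RFP fluorescence (530/590 nm) read daily; day-4 values relative to untreated infected cells fitted by non-linear regression; triplicate.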

Compound | IC50 [1] [nM] | MIC90 [1] [µM] | IC50 [2] [µM] | MIC90 [2] [µM] | IC50 [8] [µM] | selectivity ratio [9] | further results
CCc1cnc(NC(=O)C2CCCCC2)s1 | > 20000 | > 40 | > 20 | > 40 |  |  | 
O=C(CCC1CCCCC1)Nc1ncc(Cc2ccnc3ccccc23)s1 | > 20000 | > 40 | > 20 |  |  |  | solubility [3]: 5 µg/mL (≈ 13.2 µM); solubility [4]: 3 µg/mL (≈ 7.9 µM); Ratio [5]: 1.7; IC50 [6]: 15.7 µM; MIC90 [6]: 40 µM (≈ 15.2 µg/mL); IC50 [7]: > 20 µM; MIC90 [7]: > 40 µM
O=C(Nc1ncc(Cc2cccc3c2CCC3)s1)C1CCCCC1 | 250 | 0.63 (≈ 0.215 µg/mL) | 0.41 | 1.25 (≈ 0.426 µg/mL) | > 40 | > 160 | selectivity ratio [10]: > 98; IC50 [11]: 420 nM; MIC90 [11]: 1.25 µM (≈ 0.426 µg/mL); IC50 [12]: 450 nM; MIC90 [12]: 1.25 µM (≈ 0.426 µg/mL); IC50 [13]: 370 nM; MIC90 [13]: 1.25 µM (≈ 0.426 µg/mL)
O=C(Nc1ncc(Cc2cccc3sccc23)s1)C1CCCCC1 | 200 | 0.31 (≈ 0.111 µg/mL) | 0.21 to 0.37 | 0.63 to 1.25 (≈ 0.225 to 0.446 µg/mL) | > 40 | > 200 | selectivity ratio [10]: > 108; IC50 [11]: 160 nM; MIC90 [11]: 0.63 µM (≈ 0.225 µg/mL); IC50 [12]: 190 nM; MIC90 [12]: 0.31 µM (≈ 0.111 µg/mL); IC50 [13]: 130 nM; MIC90 [13]: 0.31 µM (≈ 0.111 µg/mL); MIC [14]: 2.5 µM (≈ 0.891 µg/mL); IC50 [14]: 1210 nM
O=C(Nc1ncc(Cc2csc3ccccc23)s1)C1CCCCC1 | > 20000 | > 40 | > 20 | > 40 |  |  | 
O=C(CCC1CCCCC1)Nc1ncc(Cc2cccc3ccoc23)s1 | 400 | 0.63 (≈ 0.232 µg/mL) | > 20 | > 40 | 17.8 | 44 | 
O=C(Nc1ncc(Cc2ccccc2)s1)C1CCCCC1 | 1060 | 2.5 (≈ 0.751 µg/mL) | 1.36 | 2.5 (≈ 0.751 µg/mL) | > 40 | > 38 | selectivity ratio [10]: > 29
O=C(Nc1ncc(Cc2cccc3ccsc23)s1)C1CCCCC1 | 200 | 0.31 (≈ 0.111 µg/mL) | 0.34 | 0.63 (≈ 0.225 µg/mL) | > 40 | > 200 | selectivity ratio [10]: > 118; IC50 [11]: 270 nM; MIC90 [11]: 0.63 µM (≈ 0.225 µg/mL); IC50 [12]: 230 nM; MIC90 [12]: 0.63 µM (≈ 0.225 µg/mL); IC50 [13]: 200 nM; MIC90 [13]: 0.63 µM (≈ 0.225 µg/mL); MIC [14]: 2.5 µM (≈ 0.891 µg/mL); IC50 [14]: 1380 nM
CCc1cnc(NC(=O)CCC2CCCCC2)s1 | > 20000 | > 40 | > 20 | > 40 |  |  | 
O=C(Nc1ncc(CC2CCCC2)s1)C1CCCCC1 | 760 | 1.25 (≈ 0.366 µg/mL) | > 20 | > 40 | > 40 | > 53 | 
O=C(Nc1ncc(Cc2cccc3c2CCCC3)s1)C1CCCCC1 | > 20000 | > 40 | > 20 | > 40 |  |  | 
O=C(CCC1CCCCC1)Nc1ncc(Cc2cccc3ccsc23)s1 | 920 | 5 (≈ 1.92 µg/mL) | > 20 | > 40 | 18.9 | 21 | 
O=C(CCC1CCCCC1)Nc1ncc(Cc2cccc3c2CCC3)s1 | 380 | 0.63 (≈ 0.232 µg/mL) | > 20 | > 40 | > 40 | > 105 | 
O=C(Nc1ncc(Cc2cc3sccc3s2)s1)C1CCCCC1 | > 20000 | > 40 | > 20 | > 40 |  |  | 
OC(Cn1cncn1)(Cn1cncn1)c1ccc(F)cc1F [FLUCONAZOLE] |  |  | 0.95 | 4.08 (≈ 1.25 µg/mL) |  |  | IC50 [11]: 130 nM; MIC90 [11]: 2.04 µM (≈ 0.625 µg/mL); IC50 [12]: 27400 nM; MIC90 [12]: 65.4 µM (≈ 20 µg/mL); IC50 [13]: 14600 nM; MIC90 [13]: 32.7 µM (≈ 10 µg/mL)

Reference: ChEMBL document CHEMBL4219175, “Synthesis and biological evaluation of aminothiazoles against Histoplasma capsulatum and Cryptococcus neoformans” (Bioorg Med Chem, 2018)
